# Measurements published in ChEMBL document CHEMBL4270555, “Synthesis and biological evaluation of magnolol derivatives as melatonergic receptor agonists with potential use in depression” (Eur J Med Chem, 2018).
# The source made the active and inactive calls. No cut-off for these calls is given here.
# Experiments:
# [1] = Drug metabolism in Sprague-Dawley rat feces assessed as 5,5'-bis(1-hydroxyallyl)biphenyl-2,2'-diol formation at 100 mg/kg, po by UPLC-IT-TOF-MS analysis; assay type: ADME, organism-based; settings: in vivo
# In short: (§1)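 Rats (n = 6) housed in metabolic cages received 100.0 mg/kg orally; controls received 0.5% CMC-Na. Plasma, urine and faeces were collected and analyzed by LC-IT-TOF-MS on a C18 column at 30 °C. Gradient 5–100% acetonitrile with 0.05% formic acid over 18 min at 0.2 mL/min; positive and negative ion MS/MS.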
# Mus musculus [2] = experiment: Effect on 5-hydroxytryptamine level in Kunming mouse hippocampus at 40 mg/kg, po treated for 7 days by HPLC-ECD analysis; assay type: functional, organism-based
# In short: (§2)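 Male Kunming mice (18–20 g) given vehicle or 40 mg/kg for 7 days, then killed by cervical dislocation. Frontal cortex, hippocampus, striatum, hypothalamus and thalamus dissected on ice, homogenized in ice-cold 0.2 M perchloric acid with 0.1 mM EDTA, centrifuged 15,000 rpm, 20 min, 4 °C. Supernatant analysed by HPLC-ECD at +0.50 V; phosphate/octanesulfonate mobile phase pH 3.0 with 12% methanol. Levels in ng/g, mean ± SEM.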
# [3] = Drug metabolism in Sprague-Dawley rat urine assessed as 2'-hydroxy-5'-(1-hydroxyallyl)-5-propylbiphenyl-2-yl hydrogen sulfate formation at 100 mg/kg, po by UPLC-IT-TOF-MS analysis; assay type: ADME, organism-based; settings: in vivo
# In short: (§3)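 Male/unspecified SD rats (n = 6) housed individually in metabolic cages, dosed orally at 100.0 mg/kg; controls given 0.5% CMC-Na orally. Plasma, urine and faeces collected. LC-IT-TOF-MS on C18 column at 30 °C, formic acid (0.05%) water/acetonitrile gradient 5–100% B over 18 min, 0.2 mL/min; positive and negative ion modes with automatic MS/MS.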
# [4] = (§4) Drug metabolism in Sprague-Dawley rat urine assessed as (2S,3S,4S,5R,6S)-6-(5'-allyl-5-(1-hydroxyallyl)-2'-((2S,3R,4S,5S,6R)-3,4,5-trihydroxy-6-(hydroxymethyl)tetrahydro-2H-pyran-2-yloxy)biphenyl-2-yloxy)-3,4,5-trihydroxytetrahydro-2H-pyran-2-carboxylic acid formation at 100 mg/kg, po by UPLC-IT-TOF-MS analysis; assay type: ADME, organism-based; settings: in vivo; in short: as §3
# Mus musculus [5] = experiment: Decrease in dopamine level in Kunming mouse hypothalamus at 40 mg/kg, po treated for 7 days by HPLC-ECD analysis; assay type: functional, organism-based
# In short: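 Male Kunming mice received vehicle or 40 mg/kg for 7 days, then were killed by cervical dislocation and the brain regions dissected on ice. Tissue was homogenized in ice-cold 0.2 M perchloric acid with 0.1 mM EDTA and centrifuged at 15,000 rpm, 20 min, 4 °C. Supernatant was analyzed by HPLC-ECD (+0.50 V; phosphate/octanesulfonate mobile phase, pH 3.0). Results in ng/g, mean ± SEM.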
# Mus musculus [6] = experiment: Increase in ratio of 3,4-dihydroxyphenylacetic acid and 4-hydroxy-3-methoxyphenylacetic acid to dopamine level in Kunming mouse thalamus at 40 mg/kg, po treated for 7 days by HPLC-ECD analysis; assay type: functional, organism-based; in short: as §2
# [7] = Drug metabolism in Sprague-Dawley rat urine assessed as (2S,3R,4S,5S,6R)-2-(5'-allyl-2'-hydroxy-5-(1-hydroxyallyl)biphenyl-2-yloxy)-6-(hydroxymethyl)tetrahydro-2H-pyran-3,4,5-triol formation at 100 mg/kg, po by UPLC-IT-TOF-MS analysis; assay type: ADME, organism-based; settings: in vivo; in short: as §3
# [8] = Drug metabolism in Sprague-Dawley rat plasma assessed as 1-(5'-allyl-2'-hydroxy-6-((2S,3R,4S,5S,6R)-3,4,5-trihydroxy-6-(hydroxymethyl)tetrahydro-2H-pyran-2-yloxy)biphenyl-3-yl)prop-2-en-1-one formation at 100 mg/kg, po by UPLC-IT-TOF-MS analysis; assay type: ADME, organism-based; settings: in vivo; in short: as §1
# [9] = Drug metabolism in Sprague-Dawley rat plasma assessed as 5,5'-diallylbiphenyl-2,2'-diol formation at 100 mg/kg, po by UPLC-IT-TOF-MS analysis; assay type: ADME, organism-based; settings: in vivo; in short: as §3
# [10] = Drug metabolism in Sprague-Dawley rat urine assessed as (2S,3S,4S,5R,6S)-6-(5,5'-diallyl-2'-methoxybiphenyl-2-yloxy)-3,4,5-trihydroxytetrahydro-2H-pyran-2-carboxylic acid formation at 100 mg/kg, po by UPLC-IT-TOF-MS analysis; assay type: ADME, organism-based; settings: in vivo; in short: as §3
# [11] = Drug level in Sprague-Dawley rat plasma at 100 mg/kg, po by UPLC-IT-TOF-MS analysis; assay type: ADME, organism-based; settings: in vivo; in short: as §1
# Mus musculus [12] = experiment: Toxicity in Kunming mouse assessed as effect in spontaneous locomotor activity by measuring total number of line crosses at 10 to 40 mg/kg, po by open field test; assay type: organism-based; settings: in vivo
# In short: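 Male Kunming mice, 18–20 g, group-housed at 22 ± 2 °C on 12 h light/dark, given oral doses of 10, 20 or 40 mg/kg before behavioural testing. Each animal placed in the centre of a black open-field box (24 × 24 × 40 cm) for 30 s adaptation, then explored freely for 6 min. Line crossings and distance recorded. Mean ± SEM, n = 10.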
# Mus musculus [13] = experiment: Antidepressant activity in Kunming mouse assessed as decrease in immobility duration at 40 mg/kg, po by forced swim test relative to control; assay type: functional; parameters: scale not given: the % may be the effect or the level left
# In short: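 Male Kunming mice (18–20 g) given 10, 20 or 40 mg/kg orally; fluoxetine and agomelatine 20 mg/kg as references. Each mouse swam 6 min in a cylinder (25 × 15 cm) holding 10 cm of water at 25 ± 1 °C. Immobility over the last 4 min was scored by video tracking; n = 10, mean ± SEM versus vehicle.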
# Mus musculus [14] = experiment: Effect on 5-hydroxytryptamine level in Kunming mouse hypothalamus at 40 mg/kg, po treated for 7 days by HPLC-ECD analysis; assay type: functional, organism-based; in short: as §2
# [15] = Drug metabolism in Sprague-Dawley rat urine assessed as 5'-(1-hydroxyallyl)-5-(1-hydroxypropyl)-2'-((2S,3R,4S,5S,6R)-3,4,5-trihydroxy-6-(hydroxymethyl)tetrahydro-2H-pyran-2-yloxy)biphenyl-2-yl hydrogen sulfate formation at 100 mg/kg, po by UPLC-IT-TOF-MS analysis; assay type: ADME, organism-based; settings: in vivo; in short: as §3
# [16] = Drug metabolism in Sprague-Dawley rat plasma assessed as 2S,3S,4S,5R,6S)-6-(5,5'-diallyl-2'-((2S,3R,4S,5S,6R)-3,4,5-trihydroxy-6-(hydroxymethyl)tetrahydro-2H-pyran-2-yloxy)biphenyl-2-yloxy)-3,4,5-trihydroxytetrahydro-2H-pyran-2-carboxylic acid formation at 100 mg/kg, po by UPLC-IT-TOF-MS analysis; assay type: ADME, organism-based; settings: in vivo; in short: as §1
# [17] = as §4, with “plasma” for “urine”; assay type: ADME, organism-based; settings: in vivo; in short: as §1
# Mus musculus [18] = experiment: Effect on 5-hydroxytryptamine level in Kunming mouse frontal cortex at 40 mg/kg, po treated for 7 days by HPLC-ECD analysis; assay type: functional, organism-based; in short: as §2
# [19] = molecular target: Melatonin receptor type 1A (Homo sapiens, UniProt P48039); experiment: Agonist activity at human MT1 receptor expressed in HEK293 cells at 1 mM after 24 hrs by Fluo-8 dye-based calcium assay relative to control; assay type: functional, cell-based
# Chain of Melatonin receptor type 1A (P48039 whole entry): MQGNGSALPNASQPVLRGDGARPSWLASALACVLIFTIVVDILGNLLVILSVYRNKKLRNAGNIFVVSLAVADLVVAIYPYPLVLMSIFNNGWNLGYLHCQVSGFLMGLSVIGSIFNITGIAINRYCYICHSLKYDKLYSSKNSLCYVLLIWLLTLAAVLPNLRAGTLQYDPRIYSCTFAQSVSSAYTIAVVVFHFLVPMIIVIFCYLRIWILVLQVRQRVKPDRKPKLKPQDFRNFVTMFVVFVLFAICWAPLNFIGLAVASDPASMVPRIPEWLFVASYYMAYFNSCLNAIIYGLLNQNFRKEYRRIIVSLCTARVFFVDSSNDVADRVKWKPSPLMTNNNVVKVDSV
# In short: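 Fluo-8 calcium assay in HEK293 cells stably expressing human MT1 or MT2, seeded 4×10^4/well and incubated 24 h. Compounds tested at 1.00 mM, agomelatine positive control at 3.33 µM; fluorescence at ex 485/em 525 nm. Agonism expressed as mean ± SD, n = 3.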
smiles,measurement,setting,value
C=CCc1ccc(O)c(-c2cc(CC=C)ccc2O[C@@H]2O[C@H](CO)[C@@H](O)[C@H](O)[C@H]2O)c1,Drug metabolism,[1],Metabolite_Detected
same,Activity,Mus musculus [2],inactive
same,Drug metabolism,[3],Metabolite_Notdetected
same,Drug metabolism,[4],Metabolite_Detected
same,Activity,Mus musculus [5],Active
same,Activity,Mus musculus [6],Active
same,Drug metabolism,[7],Metabolite_Detected
same,Drug metabolism,[8],Metabolite_Notdetected
same,Drug metabolism,[9],Metabolite_Notdetected
same,Drug metabolism,[10],Metabolite_Detected
same,Drug uptake,[11],Active
same,Activity,Mus musculus [12],Non-Toxic
same,Activity,Mus musculus [13],37.66%
same,Activity,Mus musculus [14],inactive
same,Drug metabolism,[15],Metabolite_Detected
same,Drug metabolism,[16],Metabolite_Notdetected
same,Drug metabolism,[17],Metabolite_Notdetected
same,Activity,Mus musculus [18],inactive
same,Activity,[19],108%
